In experiment [1] the test system is Rattus norvegicus. The experiment is described as follows: Percentage of animals emitting >80% of lever presses in LSD trained rats at a compound dose of 25.3 uM/Kg. Type of experiment: functional. Put shortly: (§1)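 Male Sprague–Dawley rats (200–220 g) in a two-lever, FR50 food-reinforced task. Rats were trained to discriminate saline from LSD tartrate (0.08 mg/kg), DOI HCl (0.4 mg/kg) or LY293284 (0.025 mg/kg) in 15-min sessions. %SDL is the share of rats making over 80% of presses on the drug lever. %D is the share failing to make 50 presses within 15 min. ED50 by Litchfield–Wilcoxon log-probit.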

In experiment [2] the test system is Rattus norvegicus. The experiment is described as follows: Percentage of animals emitting >80% of lever presses in […] trained rats at a compound dose of 25.3 uM/Kg. The class given is functional. The essentials:
as §1

Experiment [3] has as its system Rattus norvegicus. Briefly: Percentage of animals failing to emit 50 lever presses within 15 min in […] trained rats at a compound dose of 8 mg/kg. Type of experiment: functional. The essentials:
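Two-lever drug discrimination in male Sprague–Dawley rats (200–220 g at start), trained against saline on LSD tartrate (0.08 mg/kg), DOI HCl (0.4 mg/kg) or LY293284 (0.025 mg/kg). FR50 food-pellet reinforcement, levers counterbalanced, 15-min sessions at 22–24 °C. %D is the share of tested rats not completing 50 lever presses within 15 min.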

In experiment [4] the target is 5-hydroxytryptamine receptor 2B (Homo sapiens, UniProt P41595). Briefly: Compound was tested for the displacement of [3H]5-HT from clone human 5-hydroxytryptamine 2B receptor. Put shortly:
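Membranes from AV12 cells stably expressing human 5-HT2B, 100–150 μg protein. [3H]-5-HT was about 2 nM (1.7–2.5 nM) final. Buffer was 50 mM Tris pH 7.4 with 3 mM CaCl2, 10 μM pargyline and 0.1% ascorbic acid. Drug dilutions spanned 6 log units. Incubation was 15 min at 37 °C. Nonspecific binding used 10 μM 5-HT or 1-NP. PEI-soaked GF/B filtration, scintillation counting, triplicate, sigmoid nonlinear regression.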
In general terms: Displacement assays read how much labelled ligand stays bound in the presence of the test substance.

Experiment [5] concerns Rattus norvegicus. The experiment is described as follows: Percentage of animals emitting >80% of lever presses in DOI trained rats at a compound dose of 50.6 uM/Kg. The class given is functional. The essentials: as §1
For experiment [6], the system named is Rattus norvegicus. The experiment is described as follows: Percentage of animals failing to emit 50 lever presses within 15 min in LSD trained rats at a compound dose of 1.0 mg/kg. The class given is functional. The essentials: as §1
Experiment [7] deals with Rattus norvegicus. Briefly: Percentage of animals emitting >80% of lever presses in LSD trained rats at a compound dose of 3.16 uM/Kg. Type of experiment: functional. Put shortly:
as §1

In experiment [8] the target is 5-hydroxytryptamine receptor 2A (Homo sapiens, UniProt P28223). Briefly: Compound was tested for the displacement of [125I]-DOI from clone human 5-hydroxytryptamine 2A receptor. The essentials:
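Membranes from AV12 hamster fibroblasts stably expressing human 5-HT2A or 5-HT2C. [125I]DOI was about 0.07–0.15 nM final. Buffer was 50 mM Tris-HCl pH 7.4 with 10 μM pargyline, 9.75 mM MgCl2, 0.5 mM Na2-EDTA and 0.1% Na ascorbate. Incubation was 30 min at 37 °C with about 40 μg protein (2A) or 30 μg (2C). Nonspecific binding used 1 μM ketanserin (2A) or 10 μM mianserin (2C). Read by gamma counting; sigmoid nonlinear regression.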

Experiment [9] concerns Rattus norvegicus. Briefly: Percentage of animals emitting >80% of lever presses in DOI trained rats at a compound dose of 6.32 uM/Kg. Type of experiment: functional. Put shortly: as §1
In experiment [10] the test system is Rattus norvegicus. Briefly: Percentage of animals emitting >80% of lever presses in LSD trained rats at a compound dose of 1.58 uM/Kg. The class given is functional. Put shortly:
as §1

Sequence of 5-hydroxytryptamine receptor 2B (P41595 whole entry): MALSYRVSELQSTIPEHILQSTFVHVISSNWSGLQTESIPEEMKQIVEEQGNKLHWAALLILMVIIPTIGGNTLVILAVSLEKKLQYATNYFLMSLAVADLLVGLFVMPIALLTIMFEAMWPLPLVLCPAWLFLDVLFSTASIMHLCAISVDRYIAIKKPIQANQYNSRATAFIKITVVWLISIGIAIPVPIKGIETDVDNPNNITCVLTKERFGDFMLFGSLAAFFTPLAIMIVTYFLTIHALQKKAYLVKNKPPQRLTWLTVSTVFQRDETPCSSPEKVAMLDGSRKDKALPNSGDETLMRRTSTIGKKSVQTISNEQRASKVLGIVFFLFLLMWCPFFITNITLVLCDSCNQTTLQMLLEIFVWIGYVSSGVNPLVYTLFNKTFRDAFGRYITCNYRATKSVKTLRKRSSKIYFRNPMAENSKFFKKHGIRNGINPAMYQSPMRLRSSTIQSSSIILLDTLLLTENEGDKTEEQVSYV
Sequence of 5-hydroxytryptamine receptor 2A (P28223 whole entry): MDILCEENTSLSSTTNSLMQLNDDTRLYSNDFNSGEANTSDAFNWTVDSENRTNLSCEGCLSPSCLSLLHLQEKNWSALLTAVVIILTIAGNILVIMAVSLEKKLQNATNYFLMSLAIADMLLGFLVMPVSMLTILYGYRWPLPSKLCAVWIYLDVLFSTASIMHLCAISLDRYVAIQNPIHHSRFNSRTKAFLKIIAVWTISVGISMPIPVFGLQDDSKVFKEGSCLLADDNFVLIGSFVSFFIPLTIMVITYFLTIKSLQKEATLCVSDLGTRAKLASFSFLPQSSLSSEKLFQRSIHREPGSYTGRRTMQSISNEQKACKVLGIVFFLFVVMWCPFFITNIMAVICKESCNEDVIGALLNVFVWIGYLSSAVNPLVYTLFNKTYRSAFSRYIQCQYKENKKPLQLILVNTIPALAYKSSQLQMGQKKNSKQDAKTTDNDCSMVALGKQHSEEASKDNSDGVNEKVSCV

What is called Ki is a dissociation constant, usually derived from enzyme kinetics or from competition with a known ligand. Read a low Ki as a stronger hold on the target. For the compound `CN(C)CCc1c[nH]c2sccc12`, the SDL with Rattus norvegicus [1] came to 9%; with Rattus norvegicus [2], 58%; in the experiment with Rattus norvegicus [5] it was 0%; in the experiment on Rattus norvegicus [7] it was 7.7%; in the experiment with Rattus norvegicus [9] it was 0%; with Rattus norvegicus [10], 14%. Moreover, the D in the experiment with Rattus norvegicus [3] and in the experiment on Rattus norvegicus [6] was 0% in each case. Also, the values for the inhibition constant Ki in experiment [4] and in [8] were 483 nM and 106 nM, respectively.
